# Measured values reported in ChEMBL document CHEMBL3108694, “Development of novel dual binders as potent, selective, and orally bioavailable tankyrase inhibitors” (J Med Chem, 2013).
# How the values were obtained:
# [1] = test system: Plasma; assay: Unbound plasma concentration in athymic nude mouse xenografted with human DLD1 cells at 50 mg/kg, po qd administered for 3 days measured 24 hrs post last dose; assay type: ADME, organism-based, DLD-1; design: dose 50 mg/kg, route oral; conditions: in vivo
# Outline: (§1)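 Athymic nude mice carried subcutaneous DLD-1 tumors engineered with a Wnt-responsive STF firefly luciferase and a constitutive Renilla luciferase. At about 250 mm³, mice were randomized (n = 4 per group) and dosed orally once daily for 3 days at 10 or 50 mg/kg, or with vehicle. Tumor axin2 was measured by MSD immunoassay. STF was read by Dual-Glo, firefly normalized to Renilla. Plasma was taken for exposure.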
# [2] = test system: Mus musculus; assay: Ex vivo inhibition of TNKS in tumor of athymic nude mouse xenografted with human DLD1 cells assessed as inhibition of super-Topflash reporter gene transcription at 50 mg/kg, po qd administered for 3 days measured 24 hrs post last dose by dual-glo luciferase reporter gene assay relative to control; assay type: functional; conditions: DLD-1; outline: as §1
# [3] = test system: Mus musculus; assay: Ex vivo inhibition of TNKS in tumor of athymic nude mouse xenografted with human DLD1 cells assessed as inhibition of super-Topflash reporter gene transcription at 10 mg/kg, po qd administered for 3 days measured 24 hrs post last dose by dual-glo luciferase reporter gene assay relative to control; assay type: functional; conditions: DLD-1; outline: as §1
# [4] = Oral bioavailability in rat at 2 mg/kg; assay type: ADME, organism-based; conditions: in vivo
# [5] = Tmax in CD-1 mouse at 30 mg/kg, po; assay type: ADME, organism-based; design: dose 30 mg/kg, route oral; conditions: in vivo
# Outline: (§2)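 Male CD-1 mice given a single oral dose of 30 mg/kg. Vehicle was 10% Pluronic F68, 30% HPBCD and 60% water, pH adjusted to 10.0 with NaOH for most compounds or to 2.5 with methanesulfonic acid for one. Mean plasma PK parameters were reported.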
# [6] = AUC (0 to infinity) in CD-1 mouse at 30 mg/kg, po; assay type: ADME, organism-based; design: time infinity, dose 30 mg/kg, route oral; conditions: plasma; outline: as §2
# [7] = Cmax in CD-1 mouse at 30 mg/kg, po; assay type: ADME, organism-based; design: dose 30 mg/kg, route oral; conditions: in vivo; outline: as §2
# [8] = Half life in rat at 0.5 mg/kg, iv; assay type: ADME, organism-based; design: dose 0.5 mg/kg, route intravenous; conditions: in vivo
# Outline: (§3)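 Male rats received a single intravenous dose of 0.5 mg/kg. Mean clearance, steady-state volume of distribution and half-life were reported.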
# [9] = Volume of distribution at steady state in rat at 0.5 mg/kg, iv; assay type: ADME, organism-based; design: dose 0.5 mg/kg, route intravenous; conditions: in vivo, read-out: Vdss; outline: as §3
# [10] = Inhibition of TNKS in human DLD1 cells expressing APC mutant assessed as inhibition of super-Topflash reporter gene transcription after 40 to 48 hrs by dual-glo luciferase reporter gene assay; assay type: cell-based; conditions: DLD-1
# Outline: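 DLD-1 cells carried an 8× TCF-driven firefly luciferase and an EF1a-driven Renilla luciferase, and were seeded at 10 000/well in RPMI with 10% FBS without antibiotics. A 10-point, 3-fold dilution series starting at 10 μM was applied for 40–48 h at 37 °C. Firefly and Renilla activities were read with Dual-Glo reagents.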
# [11] = Inhibition of TNKS in human SW480 cells assessed as accumulation of axin-2 into cytoplasmic foci after 24 hrs by Hoechst dye-based assay; conditions: SW480, 24 h
# [12] = (§4) Inhibition of TNKS in human SW480 cells assessed as degradation of total pool of beta-catenin after 40 to 48 hrs; assay type: cell-based
# Outline: (§5)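 SW480 cells were seeded at 10 000/well in MEMα with 10% HI FBS, GlutaMAX, pyruvate and 10 mM HEPES. They were treated with a 10-point, 3-fold dilution series at 0.1% final DMSO for 40–48 h at 37 °C, then lysed. Total β-catenin was measured by MSD sandwich immunoassay (polyclonal capture, SULFO-TAG mAb detection).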
# [13] = Clearance in rat at 0.5 mg/kg, iv; assay type: ADME, organism-based; design: dose 0.5 mg/kg, route intravenous; conditions: in vivo; outline: as §3
# [14] = Fraction unbound in mouse plasma at 5 uM after 5 hrs by equilibrium dialysis method; assay type: ADME, cell-free
# Outline: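 Mouse plasma was spiked to a final 5 μM and equilibrium-dialyzed against plasma water (ultrafiltrate) for 5 h at 37 °C in a CO2 incubator, using a rapid equilibrium dialysis device. Fraction unbound was determined in duplicate.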
# [15] = Solubility in fasted state simulated intestinal fluid at pH 6.8; assay type: ADME
# [16] = Half life in CD-1 mouse plasma at 1 uM by LC-MS/MS analysis; assay type: ADME, cell-free
# Outline: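 Lithium-heparinized CD-1 mouse plasma was spiked with 1 μM substrate and incubated at 37 °C for 3 h, sampling at 0, 0.167, 1, 2 and 3 h (n = 2). Samples underwent acetonitrile protein precipitation with tolbutamide as internal standard. Analysis was by reversed-phase UPLC-ESI-MS/MS in MRM mode.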
# [17] = target: T1, Poly [ADP-ribose] polymerase tankyrase-1 (Homo sapiens, UniProt O95271); assay: Inhibition of 6x-His-tagged TNKS1 (unknown origin) after 60 mins
# T1 sequence (O95271 whole entry): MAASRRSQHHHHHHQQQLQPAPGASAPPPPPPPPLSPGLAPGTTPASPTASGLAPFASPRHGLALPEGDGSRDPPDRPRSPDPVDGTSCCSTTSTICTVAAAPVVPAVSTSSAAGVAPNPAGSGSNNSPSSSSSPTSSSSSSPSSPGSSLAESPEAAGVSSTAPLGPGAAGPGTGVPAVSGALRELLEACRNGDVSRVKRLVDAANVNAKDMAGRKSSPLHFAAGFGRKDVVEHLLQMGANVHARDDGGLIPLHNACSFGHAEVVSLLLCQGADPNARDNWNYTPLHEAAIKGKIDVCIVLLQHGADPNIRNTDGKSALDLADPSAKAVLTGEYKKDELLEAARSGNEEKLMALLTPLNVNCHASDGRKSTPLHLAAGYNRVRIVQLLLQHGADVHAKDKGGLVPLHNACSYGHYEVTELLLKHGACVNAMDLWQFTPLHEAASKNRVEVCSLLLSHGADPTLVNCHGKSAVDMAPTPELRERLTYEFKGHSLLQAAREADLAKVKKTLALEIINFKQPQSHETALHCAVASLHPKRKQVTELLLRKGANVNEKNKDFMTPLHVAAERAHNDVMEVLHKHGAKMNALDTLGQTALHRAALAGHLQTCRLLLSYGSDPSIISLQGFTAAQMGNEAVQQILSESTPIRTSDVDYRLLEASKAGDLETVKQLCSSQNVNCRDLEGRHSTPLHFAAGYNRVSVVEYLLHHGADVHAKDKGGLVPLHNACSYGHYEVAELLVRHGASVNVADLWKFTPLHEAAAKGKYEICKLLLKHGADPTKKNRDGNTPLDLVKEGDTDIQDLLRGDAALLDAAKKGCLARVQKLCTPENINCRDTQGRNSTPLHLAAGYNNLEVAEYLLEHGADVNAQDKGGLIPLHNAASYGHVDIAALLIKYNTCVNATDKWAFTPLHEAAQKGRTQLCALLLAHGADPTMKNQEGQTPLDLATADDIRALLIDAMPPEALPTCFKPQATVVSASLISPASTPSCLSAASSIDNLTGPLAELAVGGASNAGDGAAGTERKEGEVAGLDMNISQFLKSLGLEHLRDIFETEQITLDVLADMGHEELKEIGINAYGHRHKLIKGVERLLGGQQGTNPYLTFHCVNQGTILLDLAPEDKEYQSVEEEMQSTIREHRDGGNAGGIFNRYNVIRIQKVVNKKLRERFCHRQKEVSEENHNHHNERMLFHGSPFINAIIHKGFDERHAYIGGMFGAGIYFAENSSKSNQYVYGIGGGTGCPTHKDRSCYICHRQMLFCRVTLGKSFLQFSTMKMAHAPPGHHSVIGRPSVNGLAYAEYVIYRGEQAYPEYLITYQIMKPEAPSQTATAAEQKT
# [18] = Volume of distribution at steady state in rat at 5 mg/kg, iv; assay type: ADME, organism-based; design: dose 5 mg/kg, route intravenous; conditions: in vivo, read-out: Vdss
# [19] = Half life in rat at 5 mg/kg, iv; assay type: ADME, organism-based; design: dose 5 mg/kg, route intravenous; conditions: in vivo
# [20] = test system: Rattus norvegicus; assay: Clearance in rat at 5 mg/kg, iv; assay type: ADME, organism-based; design: dose 5 mg/kg, route intravenous; conditions: in vivo
# [21] = test system: Rattus norvegicus; assay: AUC (infinity) in rat at 5 mg/kg, iv; assay type: ADME, organism-based, Plasma; design: time infinity, dose 5 mg/kg, route intravenous; conditions: in vivo
# [22] = Intrinsic clearance in rat liver microsomes at 1 uM after 30 mins; assay type: ADME; conditions: read-out: CLH
# Outline: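 Substrate depletion in rat liver microsomes: 0.25 mg protein/mL, 1 mM NADPH and 2 mM MgCl2 in 50 mM potassium phosphate, pH 7.4, prewarmed to 37 °C. Test compound was added to a final 1 μM, and parent loss was measured after 30 min at 37 °C.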
# [23] = test system: SW480; assay: as §4; assay type: cell-based; conditions: dose or concentration not given here; outline: as §5
Structure (SMILES),Cp(f) [1],inhibition in vivo at 50 mg/kg [2],inhibition in vivo at 10 mg/kg [3],bioavailability [4],Tmax [5],AUC(0-inf) [6],Cmax [7],half-life [8],Vd [9],IC50 [10],EC50 [11],IC50 [12],clearance [13],"fraction unbound at 5 h, 5 µM [14]",solubility [15],half-life at 1 µM [16],IC50 [17],further results
N#Cc1ccc(O[C@H]2CC[C@H](NC(=O)CCSc3nc4ccccc4c(=O)[nH]3)CC2)cc1,0.009 µM,79%,70%,21%,1.5 h,141 µM·h,24.2 µM,2.8 h,0.32 L/kg,0.3 nM,4 nM,1.9 nM,2 mL/min/kg,0.006,–,–,–,–
COc1ccccc1NC(=O)c1ccc(NC(=O)CCc2nc3ccccc3c(=O)[nH]2)cc1,–,–,–,–,–,–,–,–,–,–,–,160 nM,–,–,6.6 µg/mL,0.667 h,10 nM,Vd [18]: 4.69 L/kg; half-life [19]: 0.37 h; CL [20]: 182 mL/min/kg; AUC [21]: 0.11 µM·h
O=C(CCSc1nc2ccccc2c(=O)[nH]1)N[C@H]1CC[C@H](c2nnc(-c3ccccc3)o2)CC1,0.013 µM,58%,51%,13%,0.58 h,49.5 µM·h,18.7 µM,1.8 h,0.7 L/kg,0.6 nM,3.9 nM,4 nM,13.8 mL/min/kg,0.017,7 µg/mL,–,–,microsomal CLint at 1 µM [22]: 57 µL/min/mg
Cn1nc(-c2ccc(NC(=O)CCc3nc4ccccc4c(=O)[nH]3)cc2)c2ccccc21,–,–,–,–,–,–,–,–,–,–,–,–,–,–,–,> 16.7 h,400 nM,inhibition [23]: > 50%
